Test results from ChEMBL document CHEMBL2331097, “Synthesis of 5,7-disubstituted-4-methyl-7H-pyrrolo[2,3-d]pyrimidin-2-amines as microtubule inhibitors” (Bioorg Med Chem, 2013).
Each block holds one compound with its values, some of them ahead of it. Activity calls are given as the source filed them. No cut-off for these calls is given here.

How the values were obtained:
[1] = Cytotoxicity against mouse JC cells assessed as inhibition of cell survival after 48 hrs by SRB assay; assay type: functional, cell-based
In short: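 JC (CRL-2116) cells kept in RPMI-1640 with L-glutamine, 10% FBS and 50 μg/ml gentamicin at 37 °C, 5% CO₂. Cells were seeded at about 20% confluency and left 24 h to attach, then exposed to a range of concentrations for 48 h. Cells were PBS-washed, fixed in 10% trichloroacetic acid and stained with 0.4% SRB in 1% acetic acid. Dye was dissolved in 10 mM Tris and absorbance read at 570 nm.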

[2] = test system: JC; assay: Modulatory activity at P-gp in mouse JC cells assessed as lowest drug concentration required to increase intracellular [3H]taxol accumulation pretreated for 30 mins prior to [3H]taxol addition measured after 60 mins by liquid scintillation counting analysis; assay type: cell-based
In short: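 JC cells were seeded at about 25% confluency and grown 3–4 days to near confluency. Medium was switched to serum-free, and compounds were preincubated for 30 min at 37 °C. About 0.1 µCi [³H]Taxol (75 Ci/mmol) per well followed, for 60 min at 37 °C. Cells were washed twice with ice-cold PBS and lysed in 1% SDS. Intracellular label was counted by liquid scintillation, and the lowest concentration giving maximal accumulation was recorded.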

[3] = Growth inhibition of human EKVX cells after 48 hrs by SRB assay; assay type: functional
[4] = test system: SF-268; assay: Growth inhibition of human SF268 cells after 48 hrs by SRB assay; assay type: functional; details: SF-268, 48 h
[5] = test system: HL-60; assay: Growth inhibition of human HL60 cells after 48 hrs by SRB assay; assay type: functional; details: HL-60, 48 h
[6] = test system: HOP-62; assay: Growth inhibition of human HOP62 cells after 48 hrs by SRB assay; assay type: functional; details: HOP-62, 48 h
[7] = test system: NCI-H23; assay: Growth inhibition of human NCI-H23 cells after 48 hrs by SRB assay; assay type: functional; details: NCI-H23, 48 h
[8] = test system: NCI/ADR-RES; assay: Growth inhibition of human NCI/ADR-RES cells after 48 hrs by SRB assay; assay type: functional
[9] = test system: SN12C; assay: Growth inhibition of human SN12C cells after 48 hrs by SRB assay; assay type: functional
[10] = test system: TK-10; assay: Growth inhibition of human TK10 cells after 48 hrs by SRB assay; assay type: functional; details: TK-10, 48 h
[11] = test system: OVCAR-5; assay: Growth inhibition of human OVCAR5 cells after 48 hrs by SRB assay; assay type: functional; details: OVCAR-5, 48 h
[12] = test system: M14; assay: Growth inhibition of human M14 cells after 48 hrs by SRB assay; assay type: functional; details: M14, 48 h
[13] = test system: SK-MEL-2; assay: Growth inhibition of human SK-MEL-2 cells after 48 hrs by SRB assay; assay type: functional; details: SK-MEL-2, 48 h
[14] = test system: OVCAR-4; assay: Growth inhibition of human OVCAR4 cells after 48 hrs by SRB assay; assay type: functional; details: OVCAR-4, 48 h
[15] = test system: UACC-62; assay: Growth inhibition of human UACC62 cells after 48 hrs by SRB assay; assay type: functional; details: UACC-62, 48 h
[16] = test system: MDA-MB-231; assay: Growth inhibition of human MDA-MB-231 cells after 48 hrs by SRB assay; assay type: functional; details: MDA-MB-231, 48 h
[17] = test system: OVCAR-8; assay: Growth inhibition of human OVCAR8 cells after 48 hrs by SRB assay; assay type: functional; details: OVCAR-8, 48 h
[18] = test system: MDA-MB-435; assay: Growth inhibition of human MDA-MB-435 cells after 48 hrs by SRB assay; assay type: functional; details: MDA-MB-435, 48 h
[19] = test system: SF-539; assay: Growth inhibition of human SF539 cells after 48 hrs by SRB assay; assay type: functional; details: SF-539, 48 h
[20] = Growth inhibition of human Hs 578T cells after 48 hrs by SRB assay; assay type: functional
[21] = test system: A498; assay: Growth inhibition of human A498 cells after 48 hrs by SRB assay; assay type: functional; details: A498, 48 h
[22] = test system: RPMI-8226; assay: Growth inhibition of human RPMI8226 cells after 48 hrs by SRB assay; assay type: functional; details: RPMI-8226, 48 h
[23] = test system: SW-620; assay: Growth inhibition of human SW620 cells after 48 hrs by SRB assay; assay type: functional; details: SW-620, 48 h
[24] = test system: HCT-116; assay: Growth inhibition of human HCT116 cells after 48 hrs by SRB assay; assay type: functional; details: HCT-116, 48 h
[25] = test system: 786-0; assay: Growth inhibition of human 786-0 cells after 48 hrs by SRB assay; assay type: functional; details: 786-0, 48 h
[26] = test system: NCI-H322M; assay: Growth inhibition of human NCI-H322M cells after 48 hrs by SRB assay; assay type: functional
[27] = test system: UO-31; assay: Growth inhibition of human UO31 cells after 48 hrs by SRB assay; assay type: functional; details: UO-31, 48 h
[28] = test system: BT-549; assay: Growth inhibition of human BT549 cells after 48 hrs by SRB assay; assay type: functional; details: BT-549, 48 h
[29] = test system: SK-MEL-5; assay: Growth inhibition of human SK-MEL-5 cells after 48 hrs by SRB assay; assay type: functional; details: SK-MEL-5, 48 h
[30] = test system: HCT-15; assay: Growth inhibition of human HCT15 cells after 48 hrs by SRB assay; assay type: functional; details: HCT-15, 48 h
[31] = test system: NCI-H522; assay: Growth inhibition of human NCI-H522 cells after 48 hrs by SRB assay; assay type: functional; details: NCI-H522, 48 h
[32] = test system: DU-145; assay: Growth inhibition of human DU145 cells after 48 hrs by SRB assay; assay type: functional; details: DU-145, 48 h
[33] = test system: SK-OV-3; assay: Growth inhibition of human SKOV3 cells after 48 hrs by SRB assay; assay type: functional; details: SK-OV-3, 48 h
[34] = test system: T47D; assay: Growth inhibition of human T47D cells after 48 hrs by SRB assay; assay type: functional
[35] = test system: NCI-H460; assay: Growth inhibition of human NCI-H460 cells after 48 hrs by SRB assay; assay type: functional; details: NCI-H460, 48 h
[36] = test system: CCRF-CEM; assay: Growth inhibition of human CCRF-CEM cells after 48 hrs by SRB assay; assay type: functional
[37] = Growth inhibition of human HCC2998 cells after 48 hrs by SRB assay; assay type: functional; details: HCC 2998, 48 h
[38] = test system: K562; assay: Growth inhibition of human K562 cells after 48 hrs by SRB assay; assay type: functional; details: K562, 48 h
[39] = test system: IGROV-1; assay: Growth inhibition of human IGROV1 cells after 48 hrs by SRB assay; assay type: functional; details: IGROV-1, 48 h
[40] = test system: UACC-257; assay: Growth inhibition of human UACC257 cells after 48 hrs by SRB assay; assay type: functional; details: UACC-257, 48 h
[41] = test system: SNB-75; assay: Growth inhibition of human SNB75 cells after 48 hrs by SRB assay; assay type: functional; details: SNB-75, 48 h
[42] = test system: SR; assay: Growth inhibition of human SR cells after 48 hrs by SRB assay; assay type: functional
[43] = test system: SK-MEL-28; assay: Growth inhibition of human SK-MEL-28 cells after 48 hrs by SRB assay; assay type: functional; details: SK-MEL-28, 48 h
[44] = test system: Malme-3M; assay: Growth inhibition of human MALME-3M cells after 48 hrs by SRB assay; assay type: functional
[45] = test system: SNB-19; assay: Growth inhibition of human SNB19 cells after 48 hrs by SRB assay; assay type: functional; details: SNB-19, 48 h
[46] = test system: RXF 393; assay: Growth inhibition of human RXF393 cells after 48 hrs by SRB assay; assay type: functional; details: RXF 393, 48 h
[47] = test system: ACHN; assay: Growth inhibition of human ACHN cells after 48 hrs by SRB assay; assay type: functional
[48] = test system: LOX IMVI; assay: Growth inhibition of human LOXIMVI cells after 48 hrs by SRB assay; assay type: functional
[49] = test system: HT-29; assay: Growth inhibition of human HT-29 cells after 48 hrs by SRB assay; assay type: functional; details: HT-29, 48 h
[50] = test system: MCF7; assay: Growth inhibition of human MCF7 cells after 48 hrs by SRB assay; assay type: functional; details: MCF7, 48 h
[51] = test system: A549; assay: Growth inhibition of human A549/ATCC cells after 48 hrs by SRB assay; assay type: functional; details: A549, 48 h
[52] = test system: NCI-H226; assay: Growth inhibition of human NCI-H226 cells after 48 hrs by SRB assay; assay type: functional; details: NCI-H226, 48 h
[53] = test system: SF-295; assay: Growth inhibition of human SF295 cells after 48 hrs by SRB assay; assay type: functional; details: SF-295, 48 h
[54] = Ratio of compound IC50 to paclitaxel IC50 for mouse JC cells after 48 hrs by SRB assay; assay type: functional
[55] = test system: COLO 205; assay: Growth inhibition of human COLO205 cells after 48 hrs by SRB assay; assay type: functional; details: COLO 205, 48 h
[56] = test system: HOP-92; assay: Growth inhibition of human HOP92 cells after 48 hrs by SRB assay; assay type: functional; details: HOP-92, 48 h
[57] = test system: KM12; assay: Growth inhibition of human KM12 cells after 48 hrs by SRB assay; assay type: functional; details: KM12, 48 h
[58] = test system: MDA-MB-468; assay: Growth inhibition of human MDA-MB-468 cells after 48 hrs by SRB assay; assay type: functional; details: MDA-MB-468, 48 h
[59] = test system: CAKI-1; assay: Growth inhibition of human CAKI-1 cells after 48 hrs by SRB assay; assay type: functional; details: CAKI-1, 48 h
[60] = test system: OVCAR-3; assay: Growth inhibition of human OVCAR3 cells after 48 hrs by SRB assay; assay type: functional; details: OVCAR-3, 48 h
[61] = test system: U-251; assay: Growth inhibition of human U251 cells after 48 hrs by SRB assay; assay type: functional; details: U-251, 48 h
[62] = test system: PC-3; assay: Growth inhibition of human PC3 cells after 48 hrs by SRB assay; assay type: functional; details: PC-3, 48 h

Structure (SMILES): Cc1nc(N)nc2c1c(Sc1ccccc1)cn2Cc1ccccc1
IC50 [1]: 4000 nM
LED [2]: inactive

Structure (SMILES): CC(=O)O[C@H]1C(=O)[C@@]2(C)[C@H]([C@H](OC(=O)c3ccccc3)[C@]3(O)C[C@H](OC(=O)[C@H](O)[C@@H](NC(=O)c4ccccc4)c4ccccc4)C(C)=C1C3(C)C)[C@]1(OC(C)=O)CO[C@@H]1C[C@@H]2O [PACLITAXEL]
IC50 [1]: 150 nM

GI50 [5]: 220 nM
GI50 [7]: 428 nM
GI50 [11]: 596 nM
GI50 [13]: 446 nM
GI50 [14]: 338 nM
GI50 [16]: 361 nM
GI50 [17]: 334 nM
GI50 [18]: 32.1 nM
GI50 [22]: 713 nM
GI50 [23]: 208 nM
GI50 [24]: 265 nM
GI50 [25]: 575 nM
GI50 [26]: 712 nM
GI50 [28]: 440 nM
GI50 [29]: 110 nM
GI50 [30]: 242 nM
GI50 [31]: 31.6 nM
GI50 [32]: 337 nM
GI50 [33]: 251 nM
GI50 [34]: 443 nM
GI50 [35]: 251 nM
GI50 [36]: > 1000 nM
GI50 [38]: 116 nM
GI50 [43]: 417 nM
GI50 [47]: 216 nM
GI50 [49]: 247 nM
GI50 [50]: 46.4 nM
GI50 [51]: 329 nM
GI50 [52]: 927 nM
GI50 [55]: 204 nM
GI50 [58]: 52.4 nM
GI50 [60]: 164 nM
GI50 [61]: 311 nM
GI50 [62]: 301 nM
Structure (SMILES): COc1ccc(Cn2cc(CCc3cc(OC)c(OC)c(OC)c3)c3c(C)nc(N)nc32)cc1
GI50 [3]: 348 nM
GI50 [4]: 379 nM
GI50 [6]: 362 nM
GI50 [8]: 202 nM
GI50 [9]: 499 nM
GI50 [10]: 686 nM
GI50 [12]: 204 nM
GI50 [15]: 61.5 nM
GI50 [19]: 96.4 nM
GI50 [20]: 139 nM
GI50 [21]: 115 nM
GI50 [27]: 397 nM
IC50 [1]: 600 nM
GI50 [37]: 191 nM
GI50 [39]: 154 nM
GI50 [40]: > 1000 nM
GI50 [41]: 172 nM
GI50 [42]: 120 nM
GI50 [44]: 284 nM
GI50 [45]: 234 nM
GI50 [46]: 44.1 nM
GI50 [48]: 364 nM
GI50 [53]: 83.9 nM
Ratio IC50 [54]: 4
GI50 [56]: > 1000 nM
GI50 [57]: 264 nM
GI50 [59]: 206 nM
LED [2]: 0.2 µM

Structure (SMILES): COc1ccccc1Sc1cn(Cc2cc(OC)c(OC)c(OC)c2)c2nc(N)nc(C)c12
IC50 [1]: 3000 nM
LED [2]: inactive

Structure (SMILES): COc1cccc(Cn2cc(CCc3cc(OC)c(OC)c(OC)c3)c3c(C)nc(N)nc32)c1
IC50 [1]: 1400 nM
LED [2]: 0.5 µM

Structure (SMILES): COc1ccccc1Sc1cn(Cc2ccccc2)c2nc(N)nc(C)c12
IC50 [1]: 11000 nM
LED [2]: 1.5 µM

Structure (SMILES): COc1ccc(Cn2cc(CCc3cc(OC)c(OC)c(OC)c3)c3c(C)nc(N)nc32)cc1OC
IC50 [1]: 1500 nM
LED [2]: 1.2 µM
